The list is not random: actives were taken first. Their share in the collection is about 3.9%.
AHR activator – human AHR activation; P35869; AHR-responsive luciferase reporter cells, luminescence; AID 2796; activation, % at 5 µM; hit rate 2.5% among 320,000; in the data active means activation above about 47%;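 further: 0% = vehicle wells and 100% = reference agonist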
ABCB6 inh 2 – blocks the human ABCB6 transporter; K562-ABCB6 porphyrin accumulation, flow cytometry, 1 h; active compounds read low; fluorescence ratio to DMSO, % at 10 µM; hit rate 0.19% among 360,000; AID 602162;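 active means fluorescence ratio to DMSO below 75%, the collection mean minus 3 SD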;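 further: signal is porphyrin accumulated inside mitochondria; 100% equals median channel fluorescence of DMSO control wells; lower ratio means ABCB6 inhibition with less porphyrin fluorescence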
SR-BI HDL uptake – mouse SR-BI HDL lipid transfer inhibition | Q61009 | hit rate 0.96% among 320,000 | ldlA[mSR-BI] CHO cells, DiI-HDL uptake fluorescence, 3 h | inhibition, % at 12.5 µM;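 active means mean replicate inhibition of at least 70% and a set share of replicates each scoring 70 or more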;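 further: 0% = median of neutral control wells and 100% = median of positive control wells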
FXN GAA850 act – increases GAA850 frataxin promoter reporter activity; activation, % at 6 µM; hit rate 0.56% among 360,000; HEK293 lucGAA850 FXN promoter luciferase reporter, 24 h; percent of 10 µM SAHA response; AID 540364;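 active means activation above the average of all compounds screened plus 3 SD, cutoff fixed separately per campaign, cut at about 7.5% in these data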;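 further: 0% = DMSO wells and 100% = 10 µM SAHA wells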
SR-BI DiI-HDL act – activators of SR-BI mediated HDL lipid uptake; CHO ldlA[mSR-BI] cells, DiI-HDL uptake fluorescence, 3 h; 100 = double the neutral-control signal; activation, % at 12.5 µM; hit rate 0.096% among 320,000;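 active means mean replicate activation of at least 60% and every replicate at or above 60%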;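 further: 0% = median plate neutral-control signal and 100% = twice that signal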
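Test system: SR-BI-overexpressing, LDLR-lacking CHO cells; Medium: Ham's F12 with 0.5% BSA, HEPES 25 mM, pH 7.4; Schedule: 3 h, 37 °C; Technique: bottom-read fluorescence, 550/595 nm.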
HIF activator – HIF pathway transcriptional activation; U2OS HRE-luciferase reporter, luminescence; normalized: DMSO 0%, desferrioxamine 100%; hit rate 0.32% among 300,000; AID 1910; activation, % at 7.5 µM (by protocol);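 active means mean activation of at least 10% of the iron chelator positive control signal, with at least half of replicates also reaching 10%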
AHR act cf – confirmation of human aryl hydrocarbon receptor activators. hit rate 87% among 2,300. activation, % at 9 µM. human cells, AHR-responsive luciferase reporter, luminescence. AID 2845. shares compounds with AHR activator; in the data active means activation above about 49%;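 further: HepG2 hepatoma cells carrying a DRE-driven firefly luciferase reporter; 0% = vehicle wells and 100% = reference agonist wells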
PXR act counter – PXR activation, counter-screen for AHR activators; cell-based PXR reporter, luciferase luminescence; hit rate 88% among 2,300; activation, % at 11.6 µM; shares compounds with AHR activator; in the data active means activation above about 11%;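 further: human hepatoma DPX-2 cells expressing full-length human PXR; 0% = DMSO and 100% = reference agonist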
Target sequence (O75469 whole entry, looked up): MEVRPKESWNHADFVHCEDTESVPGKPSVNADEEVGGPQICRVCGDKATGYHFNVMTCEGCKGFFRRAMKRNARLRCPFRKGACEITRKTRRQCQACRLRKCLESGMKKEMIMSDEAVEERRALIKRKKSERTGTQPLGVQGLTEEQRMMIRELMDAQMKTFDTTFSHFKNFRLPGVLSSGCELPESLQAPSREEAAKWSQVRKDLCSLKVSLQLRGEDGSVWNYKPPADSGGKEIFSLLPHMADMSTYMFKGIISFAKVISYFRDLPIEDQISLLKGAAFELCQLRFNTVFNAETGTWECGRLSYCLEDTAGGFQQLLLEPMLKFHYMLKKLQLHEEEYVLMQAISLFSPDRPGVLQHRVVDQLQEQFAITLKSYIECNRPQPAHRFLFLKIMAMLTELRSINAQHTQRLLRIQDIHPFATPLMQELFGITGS
The depositor's hits bear a star; ? = inconclusive; nt = no result given.

SMILES	AHR activator	ABCB6 inh 2	SR-BI HDL uptake	FXN GAA850 act	SR-BI DiI-HDL act	HIF activator	AHR act cf	PXR act counter
Cc1cc(N/C=C/C(=O)c2ccccc2)ccc1Br	94*	102	-6	2	6	3	108*	11*
CNC(=S)Nc1cc(C)ccc1OC(F)F	3	92	-2	0	2	0	nt	nt
COc1ccc(-c2oc3ccc(N4CCOCC4)cc3c2/C=C/c2ccc(OC)c(OC)c2)cc1	33	95	13	3	-13	2	nt	nt
S=C1NC(c2cccs2)=CC(c2ccc(Br)cc2)N1 (centres undefined)	117*	99	?	1	-77	0	111*	60*
NS(=O)(=O)c1ccc(N/N=C/C=C/c2ccccc2[N+](=O)[O-])cc1	82*	112	48	3	-48	5	6	25*
O=C1c2ccccc2NC(c2ccc3c(c2)OCO3)N1O (centres undefined)	122*	91	-10	5	10	1	133*	25*
O=C(O)c1cc(NS(=O)(=O)c2ccc(F)cc2)cc(NS(=O)(=O)c2ccc(F)cc2)c1	0	93	-13	0	13	nt	nt	nt
COc1ccc(C)cc1NC(=O)/C=C/c1ccc(OC)c(S(=O)(=O)N2CCOCC2)c1	2	91	69	0	-69	nt	nt	nt
Cc1ccc2c(c1)[nH]c1c(=O)n(CCN3CCCCC3)cnc12	94*	98	-44	0	44	1	105*	76*
CC1=NN(C(N)=S)C(=O)C1N=Nc1cccc(Cl)c1C (centres undefined)	138*	90	-12	3	12	2	139*	16*
C/C(=N\NC(=O)c1cccc([N+](=O)[O-])c1)c1cccs1	81*	100	-3	5	3	1	79*	31*
Cc1ccc(NC(=O)c2cccc(C(F)(F)F)c2)cc1NC(=O)c1[nH]cnc1C(N)=O	119*	92	37	4	-37	nt	114*	57*
CC(=O)Oc1ccccc1/C=C/c1ccc2ccccc2[n+]1C	111*	107	34	0	-34	5	21	14*
Cc1ccc(NC(=O)Nc2ccc3c(c2)N(C)C(=O)CS3)cc1C	25	101	50	-2	-50	nt	nt	nt
Cc1ccc(-c2nc(NCc3ccco3)c3ccccc3n2)cc1	43	89	-18	6	18	1	nt	nt
CCOc1cc(C2C3=C(CCCC3=O)NC3=C2C(=O)CCC3)ccc1OCCO	-2	97	nt	0	nt	-1	nt	nt
CC(C)NC(=O)C1(C)CCN1C(=O)C/C=C/c1ccccc1 (centres undefined)	nt	91	nt	2	nt	nt	nt	nt
CSc1ccccc1NC(=O)c1onc(C)c1Cl	12	101	19	-1	-19	0	nt	nt
CCOc1ccc(/C=N/NC(=O)c2cc3c(OC)cc(OC)cc3[nH]2)cc1OC	85*	100	64	2	-64	-1	86*	21*
Cc1cc(N2CCOCC2)nc(N)n1	0	101	-19	1	19	-1	nt	nt
C=CCn1c(O)c(N=NC(=O)CNC(=O)c2ccncc2)c2ccccc21	99*	107	3	2	-3	1	70*	43*
CN1C(=O)/C(=C/c2ccccc2OCc2ccccc2)NC1=S	90*	90	10	2	-10	0	64*	30*
Cn1c(NC(=O)CCc2ccccc2)cc(=O)n(C)c1=O	149*	103	6	7	-6	3	109*	24*
CCCCSCc1ccc(C(=O)O)o1	-3	97	-6	-2	6	1	nt	nt
O=C(CS(=O)(=O)c1c[nH]c2ccccc12)N1CCCc2ccccc21	3	82	-8	3	8	0	nt	nt
O=C1C=C(c2ccccc2)C(=O)N1Nc1ccccc1	0	97	-24	4	24	1	nt	nt

High-throughput results as filed in PubChem.
